Source: ChEMBL document CHEMBL2040777, “N-Aryl-N'-(chroman-4-yl)ureas and thioureas display in vitro anticancer activity and selectivity on apoptosis-resistant glioblastoma cells: screening, synthesis of simplified derivatives, and structure-activity relationship analysis” (Eur J Med Chem, 2012)
Calls of active or inactive are those of the source. The rule behind the calls is not given here.

Tests used:
[1] = Growth inhibition of human U373 cells after 72 hrs by MTT assay; assay type: functional, cell-based, U-373MG ATCC; conditions: U373 MG
Procedure, shortened: (§1)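 Glioma lines were grown in RPMI with 10% heat-inactivated FCS, 4 mM glutamine, gentamicin and penicillin-streptomycin. Cells were plated for 24 h at 10,000–40,000 cells/mL, then exposed to compound for 72 h. MTT reduction to formazan was read at 570 nm (reference 630 nm). Six replicates were run.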

T98G [2] = experiment: Growth inhibition of human T98G cells after 72 hrs by MTT assay; assay type: functional, cell-based; procedure, shortened: as §1
[3] = Growth inhibition of human Hs683 cells after 72 hrs by MTT assay; assay type: functional, cell-based; conditions: Hs 683, 72 h; procedure, shortened: as §1
B16-F10 = experiment: Growth inhibition of mouse B16F10 cells after 72 hrs by MTT assay; assay type: functional, cell-based; conditions: B16-F10, 72 h
[4] = Selectivity index, ratio of IC50 for mouse astrocytes to IC50 for human U373 cells; parameters: species or system U-373MG ATCC
T98G [5] = experiment: Selectivity index, ratio of IC50 for mouse astrocytes to IC50 for human T98G cells
Hs 683 = experiment: Selectivity index, ratio of IC50 for mouse astrocytes to IC50 for human Hs683 cells
U-373MG ATCC [6] = experiment: Induction of apoptosis in human U373 cells assessed as increase in subG1 cell population at 3 to 10 uM after 24 hrs by flow cytometric analysis; assay type: functional, cell-based
[7] = Cell cycle arrest in human U373 cells assessed as accumulation at G0/G1 phase at 3 to 10 uM after 24 hrs by propidium iodide staining-based flow cytometric analysis; assay type: functional; conditions: U-373MG ATCC
[8] = Cell cycle arrest in human U373 cells assessed as accumulation at G0/G1 phase at 10 to 30 uM after 24 hrs by propidium iodide staining-based flow cytometric analysis; assay type: functional; conditions: U-373MG ATCC
[9] = Cytostatic activity against human U373 cells assessed as global growth ratio by measuring number of cells counted in the last and the first frame of study at 20 uM by quantitative videomicroscopic analysis; assay type: functional, U-373MG ATCC
Procedure, shortened: (§2)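 U373 cells were cultured in 25 cm² flasks and filmed by computer-assisted phase-contrast time-lapse for 72 h, one image every 4 min. Growth level was the cell count in the last frame divided by the first. Global growth ratio was treated growth level over control growth level. Compounds were tested at 20 µM.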

U-373MG ATCC [10] = experiment: Induction of apoptosis in human U373 cells assessed as increase in subG1 cell population at 10 to 30 uM after 24 hrs by flow cytometric analysis; assay type: functional, cell-based
[11] = Growth inhibition of human U373 cells assessed as global growth ratio after 72 hrs by quantitative videomicroscopic analysis relative to untreated control; assay type: functional, U-373MG ATCC; conditions: U373 MG; procedure, shortened: as §2

Row | IC50 (B16-F10) [µM] | Compound | IC50 [1] [µM] | IC50 (T98G [2]) [µM] | IC50 [3] [µM] | Ratio IC50 [4] | Ratio IC50 (T98G [5]) | Ratio IC50 (Hs 683) | other results
1 | 5 | CC1(C)CC(NC(=S)Nc2cccc([N+](=O)[O-])c2)c2cc(Br)ccc2O1 (configuration not stated) | 4 | 4 | 3 | 2 | 2 | 2 | –
2 | – | CC(C)NC1=NS(=O)(=O)c2cc(F)c(Cl)cc2N1 | > 100 | – | – | – | – | – | –
3 | – | CC(C)NC(=O)NC1CC(C)(C)Oc2ccc(Cl)cc21 (configuration not stated) | 62 | > 100 | 85 | – | – | – | –
4 | – | CC(=O)NC1CC(C)(C)Oc2ccc(Cl)cc21 (configuration not stated) | > 100 | – | – | – | – | – | –
5 | 7 | CC1(C)CC(NC(=S)Nc2ccc(Cl)cc2)c2cc(Br)ccc2O1 (configuration not stated) | 7 | 22 | 9 | 2 | 2 | 2 | Activity (U-373MG ATCC [6]): inactive; Activity [7]: Active
6 | – | CCOC(=O)NC1CC(C)(C)Oc2ccc(Cl)cc21 (configuration not stated) | > 100 | – | – | – | – | – | –
7 | – | CC(C)NC(=S)NC1CC(C)(C)Oc2ccc(Cl)cc21 (configuration not stated) | 57 | 91 | 34 | – | – | – | –
8 | 4 | CC1(C)CC(NC(=S)Nc2ccc([N+](=O)[O-])cc2)c2cc(F)ccc2O1 (configuration not stated) | 3 | 5 | 3 | 5 | 5 | 5 | Activity (U-373MG ATCC [6]): inactive; Activity [7]: Active
9 | – | CC1(C)CC(NC(=O)NCc2ccccc2)c2cc(F)ccc2O1 (configuration not stated) | 11 | 49 | 19 | – | – | – | –
10 | – | O=[N+]([O-])c1ccc(NC(=S)NCc2cccc(Cl)c2)cc1 | 27 | 20 | 27 | – | – | – | –
11 | 6 | CC1(C)CC(NC(=S)Nc2cccc([N+](=O)[O-])c2)c2cc(F)ccc2O1 (configuration not stated) | 6 | 9 | 6 | 2 | 2 | 2 | –
12 | – | CC1(C)CC(NC(=O)Nc2cccc(Cl)c2)c2cc(F)ccc2O1 (configuration not stated) | 39 | 45 | 38 | – | – | – | –
13 | 6 | CC1(C)CC(NC(=S)Nc2cccc([N+](=O)[O-])c2)c2cc(Cl)ccc2O1 (configuration not stated) | 3 | 4 | 3 | 3 | 3 | 3 | Activity (U-373MG ATCC [6]): inactive; Activity [7]: Active
14 | – | CC1(C)CC(NC(=O)Nc2ccccc2)c2cc(Cl)ccc2O1 (configuration not stated) | 68 | 34 | 33 | – | – | – | –
15 | – | CC1(C)CC(NC(=O)Nc2ccc(Cl)cc2)c2cc(F)ccc2O1 (configuration not stated) | 24 | 30 | 25 | – | – | – | –
16 | – | CC1(C)CC(NC(=S)NCc2ccccc2)c2cc(F)ccc2O1 (configuration not stated) | 27 | 40 | 25 | – | – | – | –
17 | 3 | CC1(C)CC(NC(=S)Nc2ccc([N+](=O)[O-])cc2)c2cc(Br)ccc2O1 (configuration not stated) | 9 | 5 | 3 | <2 | <2 | <2 | –
18 | – | CC1(C)CC(NC(=S)Nc2ccccc2)c2cc(Cl)ccc2O1 (configuration not stated) | 46 | 37 | 32 | – | – | – | –
19 | 3 | CC1(C)CC(NC(=S)Nc2ccc([N+](=O)[O-])cc2)c2cc(Cl)ccc2O1 (configuration not stated) | 3 | 4 | 2 | 2 | 2 | 2 | Activity (U-373MG ATCC [6]): inactive; Activity [7]: Active
20 | 7 | CC1(C)CC(NC(=S)Nc2cccc(Cl)c2)c2cc(Br)ccc2O1 (configuration not stated) | 8 | 9 | 8 | <2 | <2 | <2 | –
21 | 22 | CC1(C)CC(NC(=O)Nc2ccccc2Cl)c2cc(Br)ccc2O1 (configuration not stated) | 19 | 11 | 22 | >10 | >10 | >10 | Activity [8]: Active; Ratio [9]: 0.2; Activity (U-373MG ATCC [10]): inactive; IC80 [11]: 20 µM
22 | – | COc1ccc(Cl)cc1C(=O)NCCc1ccc(S(=O)(=O)NC(=O)NC2CCCCC2)cc1 [GLYBURIDE] | > 100 | – | – | – | – | – | Activity [8]: inactive
23 | – | CC1(C)CC(NC(=S)NCc2ccccc2)c2cc(Br)ccc2O1 (configuration not stated) | 29 | 54 | 34 | – | – | – | –
24 | – | O=[N+]([O-])c1ccc(NC(=S)NC2CCOc3ccc(Cl)cc32)cc1 (configuration not stated) | 8 | 12 | 6 | – | – | – | –
25 | – | COc1ccc(NC(=S)NC2CC(C)(C)Oc3ccc(Br)cc32)cc1 (configuration not stated) | 40 | 33 | 29 | – | – | – | –

Row | IC50 (B16-F10) [µM] | Compound | IC50 [1] [µM] | IC50 (T98G [2]) [µM] | IC50 [3] [µM] | Ratio IC50 [4] | Ratio IC50 (T98G [5]) | Ratio IC50 (Hs 683) | other results
26 | – | O=[N+]([O-])c1cccc(NC(=S)NC2CCOc3ccc(Cl)cc32)c1 (configuration not stated) | 8 | 10 | 7 | – | – | – | –
27 | 35 | CC1(C)CC(NC(=S)Nc2cccc(C#N)c2)c2cc(F)ccc2O1 (configuration not stated) | 30 | 39 | 33 | – | – | – | –
28 | – | O=[N+]([O-])c1cccc(NC(=S)NCc2cccc(Cl)c2)c1 | 32 | 61 | 41 | – | – | – | –
29 | 258 | Cn1nnc2c(C(N)=O)ncn2c1=O [TEMOZOLOMIDE] | 220 | 879 | 956 | – | – | – | –
30 | – | CCC(C)(C)NC1=NS(=O)(=O)c2cc(Cl)ccc2N1 | > 100 | – | – | – | – | – | –
31 | – | CC1(C)CC(NC(=S)NCc2ccccc2)c2cc(Cl)ccc2O1 (configuration not stated) | 64 | 99 | 43 | – | – | – | –
32 | – | CC1(C)CC(NC(=O)NCc2ccccc2)c2cc(Br)ccc2O1 (configuration not stated) | 27 | 38 | 38 | – | – | – | –
33 | – | CCNC(=S)NC1CC(C)(C)Oc2ccc(Cl)cc21 (configuration not stated) | 96 | > 100 | 72 | – | – | – | –
34 | – | COc1ccc(Cl)cc1CNC(=S)Nc1cccc([N+](=O)[O-])c1 | 32 | – | 23 | – | – | – | –
35 | 7 | CC1(C)CC(NC(=S)Nc2ccc(C#N)cc2)c2cc(Cl)ccc2O1 (configuration not stated) | 10 | 10 | 6 | 3 | 3 | 3 | –
36 | – | COc1ccccc1NC(=S)NC1CC(C)(C)Oc2ccc(Br)cc21 (configuration not stated) | 22 | 42 | 40 | – | – | – | –
37 | 5 | CC1(C)CC(NC(=S)Nc2ccc(C#N)cc2)c2cc(F)ccc2O1 (configuration not stated) | 11 | 19 | 14 | 3 | 3 | 3 | –
38 | 7 | CC1(C)CC(NC(=S)Nc2cccc(C#N)c2)c2cc(Br)ccc2O1 (configuration not stated) | 6 | 9 | 4 | <5 | <5 | <5 | –
39 | 6 | CC1(C)CC(NC(=S)Nc2cccc(C#N)c2)c2cc(Cl)ccc2O1 (configuration not stated) | 7 | 10 | 6 | <5 | <5 | <5 | –
40 | 17 | CC1(C)CC(NC(=S)Nc2ccccc2Cl)c2cc(Br)ccc2O1 (configuration not stated) | 34 | 8 | 22 | <5 | <5 | <5 | –
41 | – | COc1cccc(NC(=S)NC2CC(C)(C)Oc3ccc(Br)cc32)c1 (configuration not stated) | 66 | 87 | 81 | – | – | – | –
42 | – | CC1(C)CC(NC(=O)NS(=O)(=O)c2ccccc2)c2cc(Cl)ccc2O1 (configuration not stated) | 96 | > 100 | > 100 | – | – | – | –
43 | – | CCNC(=O)NC1CC(C)(C)Oc2ccc(Cl)cc21 (configuration not stated) | > 100 | – | – | – | – | – | –
44 | 9 | CC1(C)CC(NC(=O)Nc2ccc(Cl)cc2)c2cc(Br)ccc2O1 (configuration not stated) | 25 | 27 | 24 | 5 | 5 | 5 | –
45 | – | COc1ccc(Cl)cc1CNC(=S)Nc1ccc([N+](=O)[O-])cc1 | 22 | 35 | 15 | – | – | – | –
46 | – | CC1(C)CC(NC(=O)NCc2ccccc2)c2cc(Cl)ccc2O1 (configuration not stated) | 66 | 15 | 47 | – | – | – | –
47 | – | CC1(C)CC(NC(=O)Nc2ccccc2Cl)c2cc(F)ccc2O1 (configuration not stated) | 40 | 27 | 29 | – | – | – | –
48 | – | CC1(C)CC(NC(=O)Nc2cccc(Cl)c2)c2cc(Br)ccc2O1 (configuration not stated) | 69 | 67 | 61 | – | – | – | –
49 | – | CC1(C)CC(NC(=S)Nc2ccc(C#N)cc2)c2cc(Br)ccc2O1 (configuration not stated) | 22 | 24 | 15 | 2 | 2 | 2 | –
